Measurements from ChEMBL document CHEMBL1770090, “Synthesis, antimicrobial, antioxidant, anti-hemolytic and cytotoxic evaluation of new imidazole-based heterocycles” (Eur J Med Chem, 2011).
Converted amounts (≈) assume the structure as drawn.

Key:
Bacillus subtilis [1] = test: Antimicrobial activity against Bacillus subtilis ATCC 6633 after 24 hrs by agar well diffusion method; format: functional
Outline: (§1)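 Agar well diffusion. Inocula of 100 µL: bacteria 1 × 10^8 CFU/mL on nutrient agar, yeast 1 × 10^6 CFU/mL on Sabouraud dextrose agar, fungi 1 × 10^4 spore/mL on potato dextrose agar. 10 mm wells received 100 µL of compound at 100 mg/mL in DMSO. Bacteria incubated 24 h at 37 °C, fungi 48 h at 28 °C. Controls were DMSO, ciprofloxacin 50 µg/mL and ketoconazole 50 µg/mL. Inhibition zone diameter in mm, scored N.A. to ++++, average of triplicates.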

Priestia megaterium = test: Antimicrobial activity against Bacillus megaterium ATCC 9885 after 24 hrs by agar well diffusion method; format: functional; outline: as §1
Staphylococcus aureus = test: Antimicrobial activity against Staphylococcus aureus ATCC 29213 after 24 hrs by agar well diffusion method; format: functional; outline: as §1
Klebsiella pneumoniae = test: Antimicrobial activity against Klebsiella pneumoniae ATCC 13883 after 24 hrs by agar well diffusion method; format: functional; outline: as §1
Pseudomonas aeruginosa = test: Antimicrobial activity against Pseudomonas aeruginosa ATCC 27953 after 24 hrs by agar well diffusion method; format: functional; outline: as §1
Escherichia coli = test: Antimicrobial activity against Escherichia coli ATCC 25922 after 24 hrs by agar well diffusion method; format: functional; outline: as §1
Candida albicans = test: Antimicrobial activity against Candida albicans NRRL Y-477 after 48 hrs by agar well diffusion method; format: functional; outline: as §1
Aspergillus niger = test: Antimicrobial activity against Aspergillus niger after 48 hrs by agar well diffusion method; format: functional; outline: as §1
[2] = Antioxidant activity assessed as ABTS radical scavenging activity at 2 mM; format: functional
Outline: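 ABTS (60 µM, 2 mL) was oxidized with MnO2 (25 mg/mL, 3 mL) in 0.1 M phosphate buffer pH 7, then centrifuged and filtered, with A734 adjusted to about 0.5. 50 µL of 2 mM compound in MeOH/phosphate buffer (1:1) was added. Colour loss expressed as % inhibition. L-ascorbic acid was the standard; blank and negative controls used MeOH/buffer.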

[3] = Antioxidant activity in rat erythrocytes assessed as inhibition of peroxyl radicals-induced hemolysis at 2 mM after 2 hrs; format: functional; settings: Erythrocyte, read-out: INH
Outline: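 Rat blood from cardiac puncture, heparinized. Erythrocytes were washed three times in 0.15 M NaCl. A 10% suspension in PBS pH 7.4 was mixed with an equal volume of 200 mM AAPH in PBS containing sample, then shaken at 37 °C for 2 h. Mixture diluted with 8 volumes of PBS and centrifuged; supernatant A540 compared with a water-lysed sample for complete hemolysis. L-ascorbic acid was the positive control. Mean ± SD.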

[4] = Cytotoxicity against mouse EAC cells assessed as cell viability using trypan blue staining after 2 hrs by hemocytometer analysis; format: functional, cell-based; settings: Ehrlich
Bacillus subtilis [5] = test: Antimicrobial activity against Bacillus subtilis ATCC 6633 after 24 hrs by two fold serial dilution technique; format: functional; settings: ATCC 6633, 24 h
Outline: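 Tested only compounds giving inhibition zones ≥ 16 mm, by two-fold serial dilution in nutrient broth. Final concentrations were […], 175, 87.5, 43.8 and 21.9 µg/mL. Each 5 mL tube received 0.1 mL inoculum of about 1 × 10^8 CFU/mL and was incubated 24 h at 37 °C. MIC was the lowest concentration with no growth.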

Row | Compound | diameter of the inhibition zone (DIZ) (Bacillus subtilis [1]) | diameter of the inhibition zone (DIZ) (Priestia megaterium) | diameter of the inhibition zone (DIZ) (Staphylococcus aureus) | diameter of the inhibition zone (DIZ) (Klebsiella pneumoniae) | diameter of the inhibition zone (DIZ) (Pseudomonas aeruginosa) | diameter of the inhibition zone (DIZ) (Escherichia coli) | diameter of the inhibition zone (DIZ) (Candida albicans) | diameter of the inhibition zone (DIZ) (Aspergillus niger) | inhibition [2] [%] | percent hemolysis at 2000 µM [3] [%] | IC50 [4] [µg/mL] | MIC (Bacillus subtilis [5]) [µg/mL]
1 | C/C(=N/NC(=O)c1cc2ccc(O)cc2oc1=N)c1nc(-c2ccccc2)[nH]c1C | <=4 mm | <=4 mm | <=4 mm | <=4 mm | <=4 mm | <=4 mm | <=4 mm | <=4 mm | 4.56 | 5.55 | 150 (≈ 375 µM) | –
2 | C/C(=N\NC(N)=S)c1nc(-c2ccccc2)[nH]c1C | 16 mm | 10 mm | 5 mm | 10 mm | <=4 mm | <=4 mm | <=4 mm | <=4 mm | 60.2 | 2.45 | 4.18 (≈ 15.3 µM) | 87.5 (≈ 320 µM)
3 | C/C(=N\N=C1\NC(=O)/C(=C/c2cn(-c3ccccc3)nc2-c2cccs2)S1)c1nc(-c2ccccc2)[nH]c1C | <=4 mm | <=4 mm | <=4 mm | <=4 mm | <=4 mm | <=4 mm | <=4 mm | <=4 mm | 76.2 | 3.45 | 8.25 (≈ 15 µM) | –
4 | CC(=O)N1CCN(c2ccc(OCC3COC(Cn4ccnc4)(c4ccc(Cl)cc4Cl)O3)cc2)CC1 (stereo unspecified) [KETOCONAZOLE] | <=4 mm | <=4 mm | <=4 mm | <=4 mm | <=4 mm | <=4 mm | >=21 mm | >=21 mm | – | – | – | –
5 | C/C(=N\N=C1\N=C(c2cc3ccccc3o2)CS1)c1nc(-c2ccccc2)[nH]c1C | <=4 mm | <=4 mm | <=4 mm | <=4 mm | <=4 mm | <=4 mm | <=4 mm | <=4 mm | 39.9 | 1.9 | 21.5 (≈ 52 µM) | –
6 | C/C(=N\NC(=O)/C(C#N)=C\c1cn(-c2ccccc2)nc1-c1cccs1)c1nc(-c2ccccc2)[nH]c1C | <=4 mm | <=4 mm | <=4 mm | <=4 mm | <=4 mm | <=4 mm | <=4 mm | <=4 mm | 34.6 | 5.55 | 125 (≈ 242 µM) | –
7 | C/C(=N\N=C1\NC(=O)/C(=C/c2cn(-c3ccccc3)nc2-c2cc3ccccc3o2)S1)c1nc(-c2ccccc2)[nH]c1C | <=4 mm | <=4 mm | <=4 mm | <=4 mm | <=4 mm | <=4 mm | <=4 mm | <=4 mm | 35.9 | 1.5 | 125 (≈ 215 µM) | –
8 | C/C(=N\N=C1\NC(=O)/C(=C/c2ccc(F)cc2)S1)c1nc(-c2ccccc2)[nH]c1C | <=4 mm | <=4 mm | <=4 mm | <=4 mm | <=4 mm | <=4 mm | <=4 mm | <=4 mm | 79.2 | 1.4 | 14.5 (≈ 34.6 µM) | –
